pIC50: −log10 of the molar value.
Tests used:
Mus musculus [1] = assay: Tested for Mice bearing Ehrlich carcinoma surviving at least 50 days out of 10 animal treated at dose of 20 mg/kg; format: functional
Method in brief: (§1)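 Female CD-1 mice, Ehrlich ascites carcinoma, 0.1 mL of 10^7 cells/mL given ip. Drug in 0.9% NaCl with 5% ethanol and trace Tween 80, serially diluted with saline. Dosed ip at 0.5 mL once daily for 6 days from 24 h post-implant; saline controls. T/C is the mean survival of treated mice dying before 50 days as % of controls. Survivors are those alive ≥50 days.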

Mus musculus [2] = assay: Tested for change in body weight of Mice bearing Ehrlich carcinoma from onset to termination at dose of 5 mg/kg; format: functional
Method in brief: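 Female CD-1 mice given ip implants of Ehrlich carcinoma (0.1 mL of 10^7 cells/mL). Drug in saline containing 5% ethanol and Tween 80, injected ip once daily for 6 consecutive days from 24 h post-implant. Controls received 0.9% NaCl. % body weight change measured between tumor implantation (day 0) and day 7.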

Mus musculus [3] = assay: Tested for number of animal surviving at least 50 days out of 5 animal treated at dose of 5 mg/kg
Mus musculus [4] = assay: Tested for number of animal surviving at least 50 days out of 25 animal treated at dose of 15 mg/kg
[5] = Tested for inhibition of growth of sarcoma 180 cells in culture; format: functional, cell-based; conditions: Mus musculus
Method in brief: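 Sarcoma 180 cells in suspension in Fischer's medium with 10% horse serum and penicillin/streptomycin, seeded at 10^4 cells/mL. Drug added from 10× stocks in 10% Me2SO/PBS, final 1–100 μM. Control cultures contained 1% Me2SO. Triplicate Coulter counts at 24, 48 and 72 h. IC50 read from a plot of inhibition of cell-number increase at 72 h versus concentration.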

Mus musculus [6] = assay: (§2) Tested for change in body weight from onset to termination at dose of 10 mg/kg; format: functional
Method in brief: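 Tumor-bearing mice were dosed ip once daily for 6 consecutive days from 24 h after ip tumor implantation; saline controls. Each group was weighed on day 7, the day after the last injection, and the change from the implantation day (day 0) was expressed as % body-weight change, used as a toxicity measure.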

Mus musculus [7] = assay: Tested for Mice bearing […] 755 surviving at least 50 days out of 5 animal treated at dose of 5 mg/kg; format: functional
Method in brief: (§3)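 Female AKD2F1 mice, adenocarcinoma 755, 0.1 mL of 10^7 cells/mL given ip. Vehicle 0.9% NaCl/5% ethanol/Tween 80, serially diluted with saline. Dosed ip at 0.5 mL once daily for 6 consecutive days starting 24 h post-implant; saline controls. T/C is the mean survival of non-50-day survivors as % of controls. Survivors are those alive ≥50 days.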

Mus musculus [8] = assay: Tested for Mice bearing Ehrlich carcinoma surviving at least 50 days out of 10 animal treated at dose of 10 mg/kg; format: functional; method in brief: as §1
Mus musculus [9] = assay: Tested for mean survival time treated animal not surviving 50 days as a percentage at dose of 1.25 mg/kg; format: functional
Method in brief: (§4)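 Female CD-1 mice, Sarcoma 180 ascites, 0.1 mL of 10^7 cells/mL given ip. Drug in 0.9% NaCl, 5% ethanol, Tween 80, serially diluted with saline. Dosed ip at 0.5 mL daily for 6 days from 24 h post-implant; daily dose based on starting mean weight. T/C is the mean survival of treated mice dying before 50 days vs controls. Survivors are those alive ≥50 days out of those treated.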

Mus musculus [10] = assay: Tested for mean survival time of Mice bearing […] 755 not surviving 50 days as a percentage at dose of 20 mg/kg; format: functional; method in brief: as §3
Mus musculus [11] = assay: Tested for Mice bearing Ehrlich carcinoma surviving at least 50 days out of 10 animal treated at dose of 5 mg/kg; format: functional; method in brief: as §1
Mus musculus [12] = assay: Tested for mean survival time treated animal not surviving 50 days as a percentage at dose of 20 mg/kg; format: functional; method in brief: as §4
Mus musculus [13] = assay: Tested for number of animal surviving at least 50 days out of 10 animal treated at dose of 20 mg/kg; format: functional; method in brief: as §4
Mus musculus [14] = assay: Tested for mean survival time of Mice bearing Ehrlich carcinoma not surviving 50 days as a percentage at dose of 10 mg/kg; format: functional; method in brief: as §1
Mus musculus [15] = assay: Tested for Mice bearing […] 755 surviving at least 50 days out of 5 animal treated at dose of 20 mg/kg; format: functional; method in brief: as §3
Mus musculus [16] = assay: Tested for number of animal surviving at least 50 days out of 10 animal treated at dose of 15 mg/kg; format: functional; method in brief: as §4
Mus musculus [17] = assay: Tested for change in body weight from onset to termination at dose of 15 mg/kg; format: functional
Method in brief: (§5)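 Female CD-1 mice inoculated ip with 0.1 mL of 10^7 Sarcoma 180 ascites cells/mL. Drug in 0.9% NaCl with 5% ethanol and Tween 80, serially diluted in saline, given ip once daily for 6 days starting 24 h after implantation. Dose based on mean starting weight. Controls received saline. Weight change recorded from day 0 to day 7, as % change.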

Mus musculus [18] = assay: Tested for number of animal surviving at least 50 days out of 10 animal treated at dose of 2.5 mg/kg; format: functional; method in brief: as §4
Mus musculus [19] = assay: Tested for mean survival time of Mice bearing […] 755 not surviving 50 days as a percentage at dose of 5 mg/kg; format: functional; method in brief: as §3
Mus musculus [20] = assay: Tested for change in body weight from onset to termination at dose of 2.5 mg/kg; format: functional; method in brief: as §5
Mus musculus [21] = assay: Tested for change in body weight of Mice bearing […] 755 from onset to termination at dose of 20 mg/kg; format: functional
Method in brief: (§6)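 Adenocarcinoma 755 implanted ip (0.1 mL of 10^7 cells/mL) in female AKD2F1 mice. Daily ip dosing for 6 days beginning 24 h after implantation, vehicle 0.9% NaCl/5% ethanol/Tween 80, lower doses by saline dilution. Control mice received saline. Weight difference between day 0 and day 7 taken as % change and used as a toxicity measure.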

Mus musculus [22] = assay: Tested for change in body weight of Mice bearing […] 755 from onset to termination at dose of 5 mg/kg; format: functional; method in brief: as §6
Mus musculus [23] = assay: Tested for mean survival time of Mice bearing […] 755 not surviving 50 days as a percentage at dose of 10 mg/kg; format: functional; method in brief: as §3
Mus musculus [24] = assay: Tested for change in body weight of Mice bearing […] 755 from onset to termination at dose of 10 mg/kg; format: functional; method in brief: as §6
Mus musculus [25] = assay: Tested for mean survival time of Mice bearing Ehrlich carcinoma not surviving 50 days as a percentage at dose of 5 mg/kg; format: functional; method in brief: as §1
Mus musculus [26] = assay: Tested for mean survival time treated animal not surviving 50 days as a percentage at dose of 10 mg/kg; format: functional; method in brief: as §4
Mus musculus [27] = assay: Tested for change in body weight from onset to termination at dose of 5 mg/kg; format: functional; method in brief: as §5
Mus musculus [28] = assay: Tested for mean survival time of Mice bearing Ehrlich carcinoma not surviving 50 days as a percentage at dose of 20 mg/kg; format: functional; method in brief: as §1
Mus musculus [29] = assay: Tested for change in body weight from onset to termination at dose of 20 mg/kg; format: functional; method in brief: as §5
Mus musculus [30] = assay: Tested for mean survival time treated animal not surviving 50 days as a percentage at dose of 5 mg/kg; format: functional; method in brief: as §4
Mus musculus [31] = assay: Tested for change in body weight from onset to termination at dose of 1.25 mg/kg; format: functional; method in brief: as §5
Mus musculus [32] = assay: Tested for mean survival time treated animal not surviving 50 days as a percentage at dose of 2.5 mg/kg; format: functional; method in brief: as §4
Mus musculus [33] = assay: Tested for mean survival time treated animal not surviving 50 days as a percentage at dose of 15 mg/kg; format: functional; method in brief: as §4
Mus musculus [34] = assay: Tested for Mice bearing […] 755 surviving at least 50 days out of 5 animal treated at dose of 10 mg/kg; format: functional; method in brief: as §3
Mus musculus [35] = assay: Tested for number of animal surviving at least 50 days out of 10 animal treated at dose of 10 mg/kg; format: functional; method in brief: as §4
Mus musculus [36] = assay: Tested for number of animal surviving at least 50 days out of 10 animal treated at dose of 5 mg/kg; format: functional; method in brief: as §4
Mus musculus [37] = assay: as §2; format: functional; method in brief: as §5; remark: listed apart in the source
Mus musculus [38] = assay: Tested for number of animal surviving at least 50 days out of 10 animals treated at dose of 2.5 mg/kg; format: functional; method in brief: as §4
Mus musculus [39] = assay: Tested for number of animal surviving at least 50 days out of 30 animals treated at dose of 5 mg/kg; format: functional; method in brief: as §4
Mus musculus [40] = assay: Tested for number of animal surviving at least 50 days out of 10 animals treated at dose of 20 mg/kg; format: functional; method in brief: as §4
Mus musculus [41] = assay: Tested for number of animal surviving at least 50 days out of 30 animals treated at dose of 10 mg/kg; format: functional; method in brief: as §4
Mus musculus [42] = assay: Tested for number of animal surviving at least 50 days out of 15 animals treated at dose of 15 mg/kg; format: functional; method in brief: as §4

Structure (SMILES) | Survivors (Mus musculus [1]) | Activity (Mus musculus [2]) | pIC50 [5] | Survivors (Mus musculus [7]) | Survivors (Mus musculus [8]) | Activity (Mus musculus [10]) | Survivors (Mus musculus [11]) | Activity (Mus musculus [12]) | Survivors (Mus musculus [13]) | Activity (Mus musculus [14]) | Survivors (Mus musculus [15]) | Activity (Mus musculus [17]) | Activity (Mus musculus [19]) | Activity (Mus musculus [20]) | Activity (Mus musculus [21]) | Activity (Mus musculus [22]) | Activity (Mus musculus [26]) | Activity (Mus musculus [27]) | Activity (Mus musculus [29]) | Activity (Mus musculus [30]) | also measured
CCCc1c(O)c(C=O)c(C=O)c(O)c1CCC | 1 | 5% | 4.54 | 4 | 4 | 35% | 0 | 150% | 0 | 202% | 3 | 2% | 16% | 9% | -15% | -16% | 178% | 9% | -3% | 205% | Survivors (Mus musculus [3]): 4; Survivors (Mus musculus [4]): 2; Activity (Mus musculus [6]): -1%; Activity (Mus musculus [9]): 88%; Survivors (Mus musculus [16]): 0; Survivors (Mus musculus [18]): 0; Activity (Mus musculus [23]): 22%; Activity (Mus musculus [24]): -15%; Activity (Mus musculus [25]): 154%; Activity (Mus musculus [28]): 166%; Activity (Mus musculus [31]): 10%; Mean survival time, treated vs control (T/C) (Mus musculus [32]): 138%; Activity (Mus musculus [33]): 171%; Survivors (Mus musculus [34]): 4
COc1c(C)c(C)c(OC)c(C=O)c1C=O | – | – | 4.01 | – | – | – | – | 103% | 0 | – | – | – | – | – | – | – | 96% | 15% | 11% | 81% | Survivors (Mus musculus [35]): 0; Survivors (Mus musculus [36]): 0; Activity (Mus musculus [37]): 15%
Cc1c(C)c(O)c(C=O)c(C=O)c1O | 3 | 21% | 4.59 | 4 | 2 | 138% | 0 | 91% | – | 125% | 2 | -3% | 27% | 23% | -11% | -2% | 195% | 6% | -4% | 182% | Survivors (Mus musculus [38]): 0; Survivors (Mus musculus [39]): 3; Survivors (Mus musculus [40]): 0; Activity (Mus musculus [24]): -13%; Activity (Mus musculus [25]): 120%; Activity (Mus musculus [37]): 1%; Survivors (Mus musculus [41]): 3; Survivors (Mus musculus [42]): 0; Activity (Mus musculus [28]): 127%; Mean survival time, treated vs control (T/C) (Mus musculus [32]): 128%; Activity (Mus musculus [33]): 148%; Survivors (Mus musculus [34]): 5
COc1c(C)c(C)c(O)c(C=O)c1C=O | – | – | 4.43 | – | – | – | – | – | – | – | – | – | – | – | – | – | – | – | – | – | –

— ChEMBL document CHEMBL1121449, “Synthesis and antineoplastic activity of hydroquinone dialdehydes” (J Med Chem, 1980)
